Converted amounts (≈) assume the structure as drawn.
Legend:
[1] = tested on: Human immunodeficiency virus 1; assay: Antiviral activity against rilpivirine resistant HIV1 harboring reverse transcriptase E138K mutant assessed as inhibition of viral infection in human TZM-bl cells measured after 1 day by luciferase reporter gene assay; type: functional, organism-based; settings: Human immunodeficiency virus 1, TZM-bl, 24 h
[2] = tested on: Human immunodeficiency virus 1; assay: Antiviral activity against HIV1 NL4-3 assessed as inhibition of viral infection in human TZM-bl cells measured after 1 day by luciferase reporter gene assay; type: functional, organism-based; settings: Human immunodeficiency virus 1, NL4-3, TZM-bl, 24 h
[3] = tested on: Human immunodeficiency virus 1; assay: Resistance index, ratio of EC50 for rilpivirine resistant HIV1 harboring reverse transcriptase E138K mutant infected in human TZM-bl cells to EC50 for HIV1 NL4-3 infected in human TZM-bl cells; type: functional
[4] = tested on: Human immunodeficiency virus 1; assay: Resistance index, ratio of EC50 for […] resistant HIV1 A17 harboring reverse transcriptase K103N/Y181C double mutant infected in human MT2 cells to EC50 for HIV1 3B infected in human MT2 cells; type: functional
Method in brief: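 Fold change is EC50 against A17 (K103N/Y181C) divided by EC50 against IIIB. Both are from the MT-2 assay: 100 TCID50 virus, overnight exposure to compound, then compound-free medium, and day-4 p24 ELISA.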

[5] = Cytotoxicity against human TZM-bl cells assessed as reduction in cell viability after 1 day by CytoTox-Glo assay; type: cell-based; settings: for CC50 at 24 h: TZM-bl cells; for CC50: tzm, 24 h
Method in brief: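 TZM-bl cells exposed to graded compound concentrations for 1 day, run in parallel with the antiviral assay. Viability read by CytoTox-Glo following the manufacturer's protocol.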

[6] = n-octanol-water partition coefficient, logP of compound at pH 7.4 stirred for 24 hrs followed by overnight incubation by HPLC analysis; type: physicochemical
[7] = Metabolic stability in human liver microsomes assessed as parent compound remaining at 1 uM incubated for 30 mins in presence of NADPH by LC-MS analysis; type: ADME; settings: read-out: Stability
Method in brief: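 Compound at 1 µM final with 0.1 mg/mL human liver microsomes, 5 mM MgCl2, 1.0 mM NADPH in 0.1 M potassium phosphate pH 7.4 at 37 °C. Parent measured by LC-MS/MS (MRM, ESI).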

[8] = tested on: Liver microsome; assay: Half life in human liver microsomes at 1 uM by LC-MS analysis; type: ADME
Method in brief: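 Compound at 1 µM final with 0.1 mg/mL human liver microsomes, 5 mM MgCl2, 1.0 mM NADPH in 0.1 M potassium phosphate pH 7.4 at 37 °C. Quenched with ice-cold acetonitrile at 0, 5, 15, 30 and 45 min, in duplicate. Parent measured by LC-MS/MS (MRM, ESI).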

[9] = tested on: Human immunodeficiency virus 1; assay: Antiviral activity against HIV1 3B infected in human MT2 cells measured on day 4 post infection by p24 ELISA method; type: functional, organism-based; settings: Human immunodeficiency virus 1, 3B, MT2, 96 h
[10] = Selectivity index, ratio of CC50 for human TZM-bl cells to EC50 for HIV1 3B infected in human MT2 cells; type: toxicity, cell-based
[11] = Aqueous solubility in pH 7.4 phosphate buffer at 10 mg/ml after 4 hrs by UV-HPLC method; type: physicochemical; settings: pH 7.4, 4 h
[12] = Aqueous solubility in 0.01 M Hcl at pH 2 at 10 mg/ml after 4 hrs by UV-HPLC method; type: physicochemical; settings: buffer, pH 2, 4 h
[13] = tested on: Human immunodeficiency virus 1; assay: Antiviral activity against […] resistant HIV1 A17 harboring reverse transcriptase K103N/Y181C double mutant infected in human MT2 cells measured on day 4 post infection by p24 ELISA method; type: functional, organism-based; settings: Human immunodeficiency virus 1, A17, MT2, 96 h
Method in brief: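 MT-2 cells (10^4 per well) were infected with 100 TCID50 of IIIB or A17 in RPMI 1640 with 10% FBS, with or without graded compound concentrations, overnight. Medium was then replaced with compound-free medium. On day 4, supernatant was mixed with an equal volume of 5% Triton X-100 and p24 was quantified by ELISA. EC50 was calculated from percent inhibition of p24 production.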

[14] = tested on: Human immunodeficiency virus 1; assay: Resistance index, ratio of EC50 for rilpivirine resistant HIV1 harboring reverse transcriptase K101E mutant infected in human TZM-bl cells to EC50 for HIV1 NL4-3 infected in human TZM-bl cells; type: functional
[15] = tested on: Human immunodeficiency virus 1; assay: Antiviral activity against multidrug resistant HIV1 harboring reverse transcriptase L74V/M41L/V106A/T215Y multimutant assessed as inhibition of viral infection in human TZM-bl cells measured after 1 day by luciferase reporter gene assay; type: functional, organism-based; settings: Human immunodeficiency virus 1, TZM-bl, 24 h
[16] = tested on: Human immunodeficiency virus 1; assay: Antiviral activity against HIV1 NL4-3 harboring reverse transcriptase E138K mutant assessed as inhibition of viral infection in human TZM-bl cells measured after 1 day by luciferase reporter gene assay; type: functional, organism-based; settings: Human immunodeficiency virus 1, NL4-3, TZM-bl, 24 h
Method in brief: (§1)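 Single-round infection of TZM-bl cells with 800 TCID50 of NL4-3 or its RT-mutant variants, with compound at various concentrations. After 1 day, medium was replaced by Bright Glo reagent and luminescence was read.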

[17] = tested on: Human immunodeficiency virus 1; assay: Antiviral activity against HIV1 NL4-3 harboring reverse transcriptase K101E mutant assessed as inhibition of viral infection in human TZM-bl cells measured after 1 day by luciferase reporter gene assay; type: functional, organism-based; settings: Human immunodeficiency virus 1, NL4-3, TZM-bl, 24 h; method in brief: as §1
[18] = tested on: Human immunodeficiency virus 1; assay: Resistance index, ratio of EC50 for multidrug resistant HIV1 harboring reverse transcriptase L74V/M41L/V106A/T215Y multimutant infected in human TZM-bl cells to EC50 for HIV1 NL4-3 infected in human TZM-bl cells; type: functional
[19] = tested on: Human immunodeficiency virus 1; assay: Resistance index, ratio of EC50 for HIV1 NL4-3 harboring reverse transcriptase E138K mutant infected in human TZM-bl cells to EC50 for HIV1 NL4-3 infected in human TZM-bl cells; type: functional
[20] = tested on: Human immunodeficiency virus 1; assay: Resistance index, ratio of EC50 for HIV1 NL4-3 harboring reverse transcriptase K101E mutant infected in human TZM-bl cells to EC50 for HIV1 NL4-3 infected in human TZM-bl cells; type: functional

| Structure (SMILES) | EC50 [1] [nM] | EC50 [2] [nM] | Ratio EC50 [3] | Ratio EC50 [4] | logD at 24 h [6] | remaining at 0.5 h, 1 µM [7] [%] | t1/2 [8] [h] | CC50 [5] [nM] | EC50 [9] [nM] | Ratio CC50/EC50 [10] | solubility [11] [µg/mL] | solubility [12] [µg/mL] | also measured |
| --- | --- | --- | --- | --- | --- | --- | --- | --- | --- | --- | --- | --- | --- |
| COCc1cc(N)c(Nc2ccc(C#N)cc2)cc1Oc1c(C)cc(CCC#N)cc1C | 13.3 | 1.45 | 9.2 | 0.9 | 3.25 | 90.8 | 3.85 |  |  |  |  |  | CC50 at 24 h [5]: > 200000 nM |
| CC(=O)OCc1cc(N)c(Nc2ccc(C#N)cc2)cc1Oc1c(C)cc(CCC#N)cc1C | 39.1 | 3.3 | 12 | 3.4 | 2.84 | 3 | 0.17 | 44800 |  |  |  |  |  |
| Cc1cc(CCC#N)cc(C)c1Oc1cc(Nc2ccc(C#N)cc2)c(N)cc1C(=O)NC1CC1 | 22.1 | 2 | 11 |  | 2.61 | 63.2 |  | 121000 | 9.58 | 12630 | 1.94 (≈ 4.17 µM) | 141 (≈ 303 µM) |  |
| CCOCc1cc(N)c(Nc2ccc(C#N)cc2)cc1Oc1c(C)cc(CCC#N)cc1C | 88.4 | 14.3 | 6.2 | 12 |  |  |  | 194000 | 3.76 | 51596 |  |  | EC50 [13]: 46.6 nM |
| CNC(=O)c1cc(N)c(Nc2ccc(C#N)cc2)cc1Oc1c(Br)cc(CCC#N)cc1OC | 12.5 | 5.58 | 2.2 | 14 | 3.16 | 75.7 | 2.32 | 52400 | 2.1 | 24952 | 3.38 (≈ 6.5 µM) | 25.8 (≈ 49.6 µM) | EC50 [13]: 29.3 nM |
| Cc1cc(CCC#N)cc(C)c1Oc1cc(Nc2ccc(C#N)cc2)c(N)cc1C(=O)NC(C)C |  | 72.6 |  |  |  |  |  | 184000 | 47.7 | 3857 |  |  |  |
| Cc1cc(CCC#N)cc(C)c1Oc1ccc(N)c(Nc2ccc(C#N)cc2)c1 | 113 | 16 | 7.1 |  |  |  |  |  | 11.6 | > 17241 |  |  | CC50 at 24 h [5]: > 200000 nM |
| Cc1cc(CCC#N)cc(C)c1Oc1cc(Nc2ccc(C#N)cc2)c(N)cc1COC(=O)C1CC1 | 23.3 | 1.63 | 14 |  | 2.51 | 4.18 | 0.195 | 42200 | 23.2 | 1818 | 1.64 (≈ 3.41 µM) | 1.24 (≈ 2.58 µM) |  |
| Cc1cc(CCC#N)cc(C)c1Oc1cc(Nc2ccc(C#N)cc2)c(N)cc1Cl | 19.7 | 11.3 | 1.7 | 2.7 |  |  |  | 10400 | 1.65 | 6303 |  |  | Ratio EC50 [14]: 3.3; EC50 [13]: 4.49 nM |
| Cc1cc(CCC#N)cc(C)c1Oc1cc(Nc2ccc(C#N)cc2)c(N)cc1C(=O)N(C)C | 11.7 | 6.16 | 1.9 | 45 | 2.86 | 72.2 | 1.65 | 38200 | 1.59 | 24025 | 1.08 (≈ 2.38 µM) | 65.1 (≈ 144 µM) | EC50 [13]: 72.2 nM |
| COC(=O)c1cc(N)c(Nc2ccc(C#N)cc2)cc1Oc1c(Br)cc(CCC#N)cc1OC | 9.98 | 5.19 | 1.9 |  | 2.85 | 81.5 | 2.32 | 10100 | < 0.122 | > 82787 | 0.2 (≈ 0.384 µM) | 1.73 (≈ 3.32 µM) |  |
| COC(=O)c1cc(N)c(Nc2ccc(C#N)cc2)cc1Oc1c(OC)cc(CCC#N)cc1OC |  | 102 |  |  |  |  |  | 128000 | 329 | 389 |  |  |  |
| CCNC(=O)c1cc(N)c(Nc2ccc(C#N)cc2)cc1Oc1c(C)cc(CCC#N)cc1C | 8.59 | 4.63 | 1.9 |  | 3.63 | 85.2 | 2.88 | 105000 | 17.1 | 6140 | 1.08 (≈ 2.38 µM) | 69.4 (≈ 153 µM) | Ratio EC50 [14]: 4 |
| COc1cc(/C=C/C#N)cc(Br)c1Oc1ccc(N)c(Nc2ccc(C#N)cc2)n1 |  | 3.25 |  |  |  |  |  |  |  |  |  |  | EC50 [15]: 3.5 nM; EC50 [16]: 3.5 nM; EC50 [17]: 3.5 nM; Ratio EC50 [18]: 1.1; Ratio EC50 [19]: 1.1; Ratio EC50 [20]: 1.1 |
| Cc1cc(CCC#N)cc(C)c1Oc1cc(Nc2ccc(C#N)cc2)c(N)cc1Br | 65.2 | 3.26 |  |  | > 5 | 58.3 | 0.833 | 84800 | 0.49 |  | 0.12 (≈ 0.26 µM) | 0.25 (≈ 0.542 µM) | EC50 [13]: 13.9 nM |
| Cc1cc(CCC#N)cc(C)c1Oc1cc(Nc2ccc(C#N)cc2)c(N)cc1CN1CCN(C)CC1 |  | 115 |  |  |  |  |  |  |  |  |  |  |  |
| CNC(=O)OCc1cc(N)c(Nc2ccc(C#N)cc2)cc1Oc1c(C)cc(CCC#N)cc1C | 93.8 | 16 | 5.8 |  |  |  |  | 46800 | 8.32 | 5625 |  |  |  |
| CNC(=O)c1cc(N)c(Nc2ccc(C#N)cc2)cc1Oc1c(OC)cc(CCC#N)cc1OC |  | 178 |  |  |  |  |  | 42600 | 137 | 311 |  |  |  |
| Cc1cc(CCC#N)cc(C)c1Oc1cc(Nc2ccc(C#N)cc2)c(N)cc1CNC1CC1 | 25.7 | 0.53 | 48 |  | 3.69 | 78.4 | 1.65 | 25500 | 6.25 | 4080 | 13.6 (≈ 30.1 µM) | 276 (≈ 611 µM) |  |
| Cc1cc(CCC#N)cc(C)c1Oc1cc(Nc2ccc(C#N)cc2)c(N)cc1CN(C)C | 23.4 | 2.73 | 8.6 | 1.1 | 2.52 | 93.3 | 3.85 | 23800 | 2.16 | 11019 | 23.4 (≈ 53.2 µM) | 260 (≈ 591 µM) | EC50 [13]: 2.46 nM |
| Cc1cc(/C=C/C#N)cc(C)c1Nc1ccnc(Nc2ccc(C#N)cc2)n1 [RILPIVIRINE] |  |  |  |  | > 5 | 80.2 | 1.93 |  |  |  |  |  | CC50 at 24 h [5]: > 30000 nM |
